In ChEMBL document CHEMBL3994578, “Optimization of benzoquinone and hydroquinone derivatives as potent inhibitors of human 5-lipoxygenase” (Eur J Med Chem, 2017):
The source made the active and inactive calls. No cut-off for these calls is given here.

Assays:
[1] = biological target: T1, Polyunsaturated fatty acid 5-lipoxygenase (Homo sapiens, UniProt P09917); test: Inhibition of recombinant human 5-lipoxygenase expressed in Escherichia coli BL21 using arachidonic acid as substrate preincubated for 15 mins followed by substrate addition measured after 10 mins by RP-HPLC method
T1 sequence (P09917 whole entry): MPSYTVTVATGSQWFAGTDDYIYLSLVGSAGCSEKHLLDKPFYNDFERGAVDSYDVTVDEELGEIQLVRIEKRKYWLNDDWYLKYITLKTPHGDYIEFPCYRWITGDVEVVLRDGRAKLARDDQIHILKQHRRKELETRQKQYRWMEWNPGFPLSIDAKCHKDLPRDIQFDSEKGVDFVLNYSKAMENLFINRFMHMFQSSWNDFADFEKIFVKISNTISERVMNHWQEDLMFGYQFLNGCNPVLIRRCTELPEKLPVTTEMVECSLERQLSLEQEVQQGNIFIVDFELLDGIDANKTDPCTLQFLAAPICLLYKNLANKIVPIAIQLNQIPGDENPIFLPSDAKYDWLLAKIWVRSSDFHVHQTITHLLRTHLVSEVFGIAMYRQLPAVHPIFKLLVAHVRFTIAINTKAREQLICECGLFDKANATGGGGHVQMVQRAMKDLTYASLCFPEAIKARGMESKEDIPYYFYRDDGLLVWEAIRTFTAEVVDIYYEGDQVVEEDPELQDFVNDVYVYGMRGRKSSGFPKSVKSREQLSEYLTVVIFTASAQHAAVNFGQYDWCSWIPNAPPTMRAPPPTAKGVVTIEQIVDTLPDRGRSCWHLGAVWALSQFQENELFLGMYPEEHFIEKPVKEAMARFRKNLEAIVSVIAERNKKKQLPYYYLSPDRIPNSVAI
Procedure, shortened: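 5-LO expressed in E. coli BL21 (pT3-5-LO) was semi-purified on ATP-agarose; 0.5 µg was used in 1 mL PBS with 1 mM EDTA and 1 mM ATP. Compound or 0.1% DMSO was preincubated 15 min at 4 °C, then samples were prewarmed 30 s at 37 °C. Reaction was started with 2 mM CaCl2 plus 20 μM AA and run 10 min at 37 °C. It was stopped with cold methanol, and products were measured by RP-HPLC. IC50 was read graphically from 4-5 concentrations; n = 3-4.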

[2] = biological target: T1, Polyunsaturated fatty acid 5-lipoxygenase; test: Inhibition of 5-lipoxygenase in human neutrophils assessed as inhibition of A23187-induced product formation using arachidonic acid as substrate preincubated for 15 mins followed by substrate and A23187 addition measured after 10 mins by RP-HPLC method
Procedure, shortened: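 Freshly isolated human neutrophils (5×10^6, from leukocyte concentrates by dextran sedimentation and Nycoprep) were taken up in 1 mL PBS pH 7.4 with 1 mg/mL glucose and 1 mM CaCl2. Cells were preincubated 15 min at 37 °C with compound or 0.1% DMSO, then stimulated with 2.5 μM A23187 plus 20 μM arachidonic acid for 10 min at 37 °C. The reaction was stopped with methanol on ice, and LTB4 all-trans isomers and 5-H(P)ETE were measured by RP-HPLC. IC50 was read graphically from 4-5 concentrations; 3-4 independent experiments.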

[3] = biological target: T2, Polyunsaturated fatty acid 5-lipoxygenase (Homo sapiens) (UniProt P09917); test: Non-competitive inhibition of recombinant human 5-lipoxygenase expressed in Escherichia coli BL21 using varying levels of arachidonic acid as substrate preincubated for 15 mins followed by substrate addition measured after 10 mins by RP-HPLC method
T2 sequence (whole entry): T1 sequence (P09917 whole entry)
Procedure, shortened: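 Semi-purified recombinant 5-LO (0.5 µg, E. coli BL21) in PBS with 1 mM EDTA and 1 mM ATP was preincubated 15 min at 4 °C with compound or 0.1% DMSO, then prewarmed 30 s at 37 °C. Reaction was started with 2 mM CaCl2 plus varying arachidonic acid concentrations and run 10 min at 37 °C. Products were measured by RP-HPLC as percent of control; n = 3.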

Mus musculus [4] = test: Anti-inflammatory activity in CD-1 mouse assessed as inhibition of carrageenan-induced paw edema at 1 mg/kg, ip pretreated for 30 mins followed by carrageenan injection measured after 4 hrs by hydroplethismometric method relative to control; assay type: functional; conditions: CD-1, ip
Procedure, shortened: (§1)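 Male CD-1 mice (35–40 g), n = 6 per group, given compound or vehicle (DMSO) i.p. 30 min before a subplantar injection of 50 μL 1% (w/v) carrageenan under light enflurane anaesthesia. Paw volume was read by hydroplethysmometer before injection (basal) and at 2, 4, 6, 24, 48 and 72 h. Data are mean ± SEM; two-way ANOVA with Bonferroni post test.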

Mus musculus [5] = test: Anti-inflammatory activity in CD-1 mouse assessed as inhibition of carrageenan-induced paw edema at 1 mg/kg, ip pretreated for 30 mins followed by carrageenan injection measured up to 72 hrs by hydroplethismometric method; assay type: functional, organism-based; procedure, shortened: as §1
Mus musculus [6] = test: Anti-inflammatory activity in CD-1 mouse model of Zymosan-induced peritonitis assessed as LTC4 level in peritoneal lavage at 1 mg/kg, ip pretreated for 30 mins followed by Zymosan injection measured after 30 mins by EIA (reference value: 10.48 +/- 1.72 ng/ml); assay type: functional
Mus musculus [7] = test: Anti-inflammatory activity in CD-1 mouse model of Zymosan-induced peritonitis assessed as inflammatory cells in peritoneal lavage at 1 mg/kg, ip pretreated for 30 mins followed by Zymosan injection measured after 4 hrs (reference value: 7 +/- 0.47 10^6No_unit); assay type: functional
Mus musculus [8] = test: Anti-inflammatory activity in CD-1 mouse assessed as inhibition of carrageenan-induced paw edema at 1 mg/kg, ip pretreated for 30 mins followed by carrageenan injection measured up to 48 hrs by hydroplethismometric method; assay type: functional, organism-based; procedure, shortened: as §1
Mus musculus [9] = test: Anti-inflammatory activity in CD-1 mouse model of Zymosan-induced peritonitis assessed as LTC4 level in peritoneal lavage at 10 mg/kg, ip pretreated for 30 mins followed by Zymosan injection measured after 30 mins by EIA (reference value: 10.48 +/- 1.72 ng/ml); assay type: functional
Mus musculus [10] = test: Anti-inflammatory activity in CD-1 mouse model of Zymosan-induced peritonitis assessed as inflammatory cells in peritoneal lavage at 10 mg/kg, ip pretreated for 30 mins followed by Zymosan injection measured after 4 hrs (reference value: 7 +/- 0.47 10^6No_unit); assay type: functional

Row | SMILES | IC50 [1] [nM] | IC50 [2] [nM] | further results
1 | CCCCCCCCCCCCCc1c(O)c(O)cc(OC)c1OC | 60 | 28 | inhibition [3]: Active; inhibition in vivo at 1 mg/kg (Mus musculus [4]): 77.4%; inhibition (Mus musculus [5]): Active; Activity (Mus musculus [6]): 1.58 ng/mL; Activity (Mus musculus [7]): 3.08 10^6 cells
2 | COC1=CC(=O)C(OC)=C(CCCCCCCCO)C1=O | 1840 | 330 | 
3 | CCCCCCCCCCCCCc1c(O)c(OC)cc(O)c1OC | 260 | 310 | 
4 | COC1=CC(=O)C(=O)C(CCCCCCCCCCCO)=C1OC | 1960 | 120 | 
5 | CCCCCCCCCCCCc1c(O)c(O)cc(OC)c1OC | 240 | 90 | 
6 | CCCCCCCCCCCCCC1=C(OC)C(OC)=CC(=O)C1=O |  |  | inhibition [3]: Active; inhibition in vivo at 1 mg/kg (Mus musculus [4]): 75%; inhibition (Mus musculus [8]): Active; Activity (Mus musculus [6]): 0.14 ng/mL; Activity (Mus musculus [7]): 3.78 10^6 cells
7 | CC(c1cc2ccccc2s1)N(O)C(N)=O (stereo not drawn) [ZILEUTON] |  |  | Activity (Mus musculus [9]): 3.35 ng/mL; Activity (Mus musculus [10]): 2.88 10^6 cells
8 | CCCCCCCCCCCCCc1c(O)c(O)cc(OC)c1O | 290 | 1600 | 
9 | COC1=CC(=O)C(OC)=C(C(CCCCCCCCCO)OC(C)=O)C1=O (stereo not drawn) | 490 | 1620 | 
10 | COC1=CC(=O)C(=O)C(CCCCCCCCCCO)=C1OC | 1080 | 360 | 
11 | COC1=CC(=O)C(OC)=C(CCCCCCCCCCCO)C1=O | 1510 | 200 | 
12 | COC1=CC(=O)C(=O)C(CCCCCCCCO)=C1OC | 220 | 150 | 
13 | COC1=CC(=O)C(OC)=C(C(O)CCCCCCCCCO)C1=O (stereo not drawn) | 1460 | 660 | 
14 | CCCCCCCCCCCc1c(O)c(O)cc(OC)c1OC | 100 | 30 | 
15 | COC1=CC(=O)C(OC)=C(CCCCCCCCCCO)C1=O | 1750 | 550 | 
